Assay results from ChEMBL document CHEMBL1152539, “Synthesis and evaluation of bioactive naphthoquinones from the Brazilian medicinal plant, Tabebuia avellanedae” (Bioorg Med Chem, 2009).
Converted amounts (≈) assume the structure as drawn.

Key:
[1] = test system: Raji; experiment: Inhibition of 12-O-tetradecanoylphorbol-13-acetate-induced EBV-early antigen activation in human Raji cells assessed as EA induction at 1000 molar ratio after 48 hrs by immunofluorescence technique relative to 12-O-tetradecanoylphorbol-13-acetate; format: cell-based; conditions: human gammaherpesvirus 4
In short: (§1)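 Raji cells were incubated for 48 h at 37 °C in medium with n-butyric acid (4 mM), TPA (32 pmol) and graded amounts of test compound. Smears were stained for EBV-EA by indirect immunofluorescence, and positive cells were counted among at least 500 cells. Assays were run in triplicate. Activity was expressed relative to the n-butyric acid plus TPA control, set as 100%.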

[2] = test system: Raji; experiment: Inhibition of 12-O-tetradecanoylphorbol-13-acetate-induced EBV-early antigen activation in human Raji cells assessed as EA induction at 500 molar ratio after 48 hrs by immunofluorescence technique relative to 12-O-tetradecanoylphorbol-13-acetate; format: cell-based; set-up: scale not given: the % may be the effect or the level left; conditions: human gammaherpesvirus 4; in short: as §1
[3] = test system: Raji; experiment: Inhibition of 12-O-tetradecanoylphorbol-13-acetate-induced EBV-early antigen activation in human Raji cells assessed as EA induction at 100 molar ratio after 48 hrs by immunofluorescence technique relative to 12-O-tetradecanoylphorbol-13-acetate; format: cell-based; set-up: scale not given: the % may be the effect or the level left; conditions: human gammaherpesvirus 4; in short: as §1
[4] = test system: Raji; experiment: Inhibition of 12-O-tetradecanoylphorbol-13-acetate-induced EBV-early antigen activation in human Raji cells assessed as EA induction at 10 molar ratio after 48 hrs by immunofluorescence technique relative to 12-O-tetradecanoylphorbol-13-acetate; format: cell-based; set-up: scale not given: the % may be the effect or the level left; conditions: human gammaherpesvirus 4; in short: as §1
[5] = Inhibition of 12-O-tetradecanoylphorbol-13-acetate-induced EBV-early antigen activation in human Raji cells after 48 hrs by immunofluorescence technique; format: cell-based, human gammaherpesvirus 4; in short: as §1
[6] = Cytotoxicity against human Raji cells assessed as cell viability at 1000 molar ratio after 48 hrs by trypan blue staining; format: cell-based; conditions: read-out: Activity
In short: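 Raji cells were exposed for 48 h at 37 °C to n-butyric acid (4 mM), TPA (32 pmol) and test compound, as in the EBV-EA induction setup. Viability of the treated cells was then measured by trypan blue staining.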

[7] = test system: Bacillus subtilis; experiment: Antimicrobial activity against Bacillus subtilis NBRC3134 after 24 hrs by broth dilution method; format: functional; conditions: NBRC3134, 24 h
In short: (§2)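 Modified NCCLS broth dilution. A 50 µL aliquot of bacterial cells (10⁶/mL in 0.85% NaCl) was added to 1 mL Mueller-Hinton broth containing compound over a 0.1–100 range.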

[8] = test system: Staphylococcus aureus; experiment: Antimicrobial activity against Staphylococcus aureus NBRC13276 after 24 hrs by broth dilution method; format: functional; conditions: NBRC13276, 24 h; in short: as §2
[9] = test system: Bacillus mycoides; experiment: Antimicrobial activity against Bacillus mycoides ATCC 11778 after 24 hrs by broth dilution method; format: functional; conditions: ATCC 11778, 24 h; in short: as §2
[10] = test system: Escherichia coli; experiment: Antimicrobial activity against Escherichia coli ATCC 11775 after 24 hrs by broth dilution method; format: functional; conditions: ATCC 11775, 24 h; in short: as §2
[11] = test system: Pseudomonas aeruginosa; experiment: Antimicrobial activity against Pseudomonas aeruginosa NBRC13275 after 24 hrs by broth dilution method; format: functional; conditions: NBRC13275, 24 h; in short: as §2
[12] = test system: Salmonella enteritidis; experiment: Antimicrobial activity against Salmonella enteritidis OPS10 after 24 hrs by broth dilution method; format: functional, Salmonella enterica subsp. enterica serovar Enteritidis; conditions: Salmonella enterica, OPS10, 24 h; in short: as §2
[13] = test system: Candida albicans; experiment: Antimicrobial activity against Candida albicans NBRC1060 after 24 hrs by broth dilution method; format: functional; conditions: NBRC1060, 24 h
[14] = test system: Saccharomyces cerevisiae; experiment: Antimicrobial activity against Saccharomyces cerevisiae NBRC10114 after 24 hrs by broth dilution method; format: functional; conditions: NBRC10114, 24 h
[15] = test system: Penicillium expansum; experiment: Antimicrobial activity against Penicillium expansum NBRC8800 after 24 hrs by broth dilution method; format: functional; conditions: NBRC8800, 24 h
[16] = test system: Naganishia albida; experiment: Antimicrobial activity against Cryptococcus albidus NBRC0378 after 3-5 days by broth dilution method; conditions: NBRC0378, 3-5 days
[17] = test system: Aspergillus fumigatus; experiment: Antimicrobial activity against Aspergillus fumigatus NBRC4400 after 3-5 days by broth dilution method; conditions: NBRC4400, 3-5 days
[18] = test system: Paecilomyces variotii; experiment: Antimicrobial activity against Paecilomyces variotii NBRC4855 after 3-5 days by broth dilution method; conditions: NBRC4855, 3-5 days
[19] = Antiproliferative activity against human skin fibroblast after 72 hrs by trypan blue exclusion assay; format: cell-based
In short: (§3)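 Cells were kept in DMEM with 10% fetal serum and exposed to four concentrations of compound for 72 h at 37 °C in humidified 5% CO₂. They were then stained with 0.25% trypan blue for 20 min, and viable cells were counted by light microscopy. IC₅₀ was derived from separate experiments run in triplicate.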

[20] = test system: Hepatocyte; experiment: Antiproliferative activity against human hepatocytes after 72 hrs by trypan blue exclusion assay; format: cell-based; in short: as §3
[21] = Anticancer activity against DMBA/TPA-induced skin cancer in mouse assessed as incidence of papilloma at 85 nmol administered before TPA challenge measured after 10 weeks; format: functional
In short: (§4)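 Mouse two-stage skin model: DMBA 390 nmol in 0.1 mL acetone applied topically by pipet. One week later, the same skin site was painted with test compound (85 nmol in acetone) or acetone alone, 60 min before TPA (1.7 nmol). Tumor response was scored as the average number of papillomas per mouse and the percentage of mice bearing papillomas.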

[22] = Anticancer activity against DMBA/TPA-induced skin cancer in mouse assessed as incidence of papilloma at 85 nmol administered before TPA challenge measured after 15 weeks; format: functional; in short: as §4
[23] = Anticancer activity against DMBA/TPA-induced skin cancer in mouse assessed as incidence of papilloma at 85 nmol administered before TPA challenge measured after 20 weeks; format: functional; in short: as §4
[24] = Anticancer activity against DMBA/TPA-induced skin cancer in mouse assessed as number of papillomas per mouse at 85 nmol administered before TPA challenge measured after 20 weeks; format: functional; in short: as §4
[25] = test system: Naganishia albida; experiment: Antimicrobial activity against Cryptococcus albidus NBRC0378 after 24 hrs by broth dilution method; format: functional; conditions: NBRC0378, 24 h
[26] = test system: Candida albicans; experiment: Antimicrobial activity against Candida albicans NBRC1060 after 3-5 days by broth dilution method; conditions: NBRC1060, 3-5 days
[27] = test system: Penicillium expansum; experiment: Antimicrobial activity against Penicillium expansum NBRC8800 after 3-5 days by broth dilution method; conditions: NBRC8800, 3-5 days
[28] = test system: Saccharomyces cerevisiae; experiment: Antimicrobial activity against Saccharomyces cerevisiae NBRC10114 after 3-5 days by broth dilution method; conditions: NBRC10114, 3-5 days
[29] = test system: PC-3; experiment: Antiproliferative activity against human PC3 cells after 72 hrs by trypan blue exclusion assay; format: functional, cell-based; conditions: PC-3, 72 h; in short: as §3
[30] = test system: A549; experiment: Antiproliferative activity against human A549 cells after 72 hrs by trypan blue exclusion assay; format: functional, cell-based; conditions: A549, 72 h; in short: as §3
[31] = test system: MCF7; experiment: Antiproliferative activity against human MCF7 cells after 72 hrs by trypan blue exclusion assay; format: functional, cell-based; conditions: MCF7, 72 h; in short: as §3
[32] = Antiproliferative activity against human Hs888Lu cells after 72 hrs by trypan blue exclusion assay; format: cell-based; in short: as §3
[33] = Antiproliferative activity against human SVCT-M12 cells after 72 hrs by trypan blue exclusion assay; format: cell-based; conditions: SVCT-M12, 72 h; in short: as §3
[34] = Cytotoxicity against human Raji cells assessed as cell viability at 500 molar ratio after 48 hrs by trypan blue staining; format: cell-based; conditions: read-out: Activity
In short: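 Raji cells incubated 48 h at 37 °C in medium containing n-butyric acid (4 mM), TPA (32 pmol) and various amounts of test compound, as part of the EBV-EA activation inhibition assay. Viability of the treated cells was then assayed by trypan blue staining.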

IC50 [5] [mol ratio/32 pmol TPA]	MIC [7] [µg/mL]	MIC [8] [µg/mL]	MIC [9] [µg/mL]	MIC [10] [µg/mL]	MIC [11] [µg/mL]	MIC [12] [µg/mL]	MIC [13] [µg/mL]	MIC [15] [µg/mL]	MIC [16] [µg/mL]	MIC [17] [µg/mL]	MIC [18] [µg/mL]	MIC [28] [µg/mL]	Structure (SMILES)	EA induction relative to TPA control [1] [%]	Activity [2] [%]	Activity [3] [%]	Activity [4] [%]	viability at 48 h, 1000 molar ratio [6] [%]	IC50 [29] [µM]	IC50 [30] [µM]	other results
201	1.56 (≈ 6.04 µM)	6.25 (≈ 24.2 µM)	1.56 (≈ 6.04 µM)	> 100	> 100	> 100	25 (≈ 96.8 µM)	50 (≈ 194 µM)	1.56 (≈ 6.04 µM)	25 (≈ 96.8 µM)	50 (≈ 194 µM)	–	C[C@@H](O)c1cc2c(o1)C(=O)c1c(O)cccc1C2=O	4.2	20.4	52.5	76.3	60	–	–	MIC [14]: 3.13 µg/mL (≈ 12.1 µM)
306	–	–	–	–	–	–	–	–	–	–	–	–	CC(O)c1cc2c(o1)C(=O)c1c(O)cccc1C2=O (racemic)	8.9	28.4	59	84.6	60	–	–	–
38.9	0.78 (≈ 3.02 µM)	3.13 (≈ 12.1 µM)	0.78 (≈ 3.02 µM)	> 100	> 100	> 100	–	–	–	12.5 (≈ 48.4 µM)	25 (≈ 96.8 µM)	3.13 (≈ 12.1 µM)	C[C@@H](O)c1cc2c(o1)C(=O)c1cccc(O)c1C2=O	0	9.7	24.7	59.4	70	–	–	EC50 [19]: 39.7 µM; EC50 [20]: 29.8 µM; Activity [21]: 7%; Activity [22]: 47%; Activity [23]: 67%; Activity [24]: 3.9; MIC [25]: 1.56 µg/mL (≈ 6.04 µM); MIC [26]: 25 µg/mL (≈ 96.8 µM); MIC [27]: 25 µg/mL (≈ 96.8 µM)
37.2	1.56 (≈ 6.09 µM)	1.56 (≈ 6.09 µM)	0.78 (≈ 3.04 µM)	> 100	> 100	> 100	> 100	50 (≈ 195 µM)	1.56 (≈ 6.09 µM)	100 (≈ 390 µM)	100 (≈ 390 µM)	1.56 (≈ 6.09 µM)	CC(=O)c1cc2c(o1)C(=O)c1cccc(O)c1C2=O	0	7.1	23.7	56	60	0.84	2	IC50 [31]: 0.78 µM; EC50 [32]: 7.7 µM; EC50 [33]: 7.7 µM
–	0.39 (≈ 1.17 µM)	0.39 (≈ 1.17 µM)	1.56 (≈ 4.67 µM)	–	–	–	–	–	–	–	–	–	CC1(C)S[C@@H]2[C@H](NC(=O)Cc3ccccc3)C(=O)N2[C@H]1C(=O)O [PENICILLIN G]	–	–	–	–	–	–	–	–

Structure (SMILES)	IC50 [5] [mol ratio/32 pmol TPA]	MIC [7] [µg/mL]	MIC [8] [µg/mL]	MIC [9] [µg/mL]	MIC [10] [µg/mL]	MIC [11] [µg/mL]	MIC [12] [µg/mL]	MIC [13] [µg/mL]	MIC [15] [µg/mL]	MIC [16] [µg/mL]	MIC [17] [µg/mL]	MIC [18] [µg/mL]	MIC [28] [µg/mL]	EA induction relative to TPA control [1] [%]	Activity [2] [%]	Activity [3] [%]	Activity [4] [%]	viability at 48 h, 1000 molar ratio [6] [%]	IC50 [29] [µM]	IC50 [30] [µM]	other results
CC(C)=CCC1=C(O)C(=O)c2ccccc2C1=O [LAPACHOL]	311	–	–	–	–	–	–	–	–	–	–	–	–	8.9	32.8	65.2	86.6	50	1.97	4.78	IC50 [31]: 10.2 µM; viability at 48 h, 500 molar ratio [34]: 60%
